The data set can be described thus: Toxicity liver stage against HepG2, at 10uM. The settings on record: human, HepG2-A16-CD81EGFP cells; read-out: INHIBITION
Format: cell-based. Set-up: test concentration 10 uM, cell line HepG2-A16-CD81EGFP. In a few lines:
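Uninfected HepG2-A16-CD81EGFP cells, 3 × 10^3 per well, 1536-well, plated on prespotted compound at 10 μM final, parasite-free screening media added to match infected plates; puromycin 10 μM positive, DMSO 0.5% negative; run in parallel with 48 h PbLuc assay at 37 °C, 5% CO2; viability by CellTiter-Glo luminescence, normalized to controls.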
In the case of `O=C(C1CCOCC1)N1C[C@@H](F)[C@@H](OCc2nc3cc(F)ccc3[nH]2)C1`, the cytotoxicity at 10 µM is -9.9%.

`O=C(NC[C@H]1OC[C@@H](NCc2ccccn2)[C@@H]1O)c1ccc(F)cc1`: the cytotoxicity at 10 µM was -2.65%. With `CO[C@@H]1CN(C)S(=O)(=O)[C@@]12CCN(Cc1ccccc1)C2` the figure was 3.02%. On to `COCCOC(=O)N1CCN2C[C@@H](CO)[C@H](c3ccccc3)[C@H]2C1`, for which the cytotoxicity at 10 µM was 3.44%.

For the molecule `COC(=O)CCC(=O)N(Cc1ccc2cc[nH]c2c1)C1CC1`, the cytotoxicity at 10 µM was -3.4%. Consider `Cc1nn(C2CCS(=O)(=O)C2)c(C)c1CC(=O)NCc1ccccc1Cl` (stereo unspecified), for which the cytotoxicity at 10 µM is -0.178%. With `CCOc1ccc(NC(=O)Nc2cnc(N3CCOCC3)nc2)cc1` the figure was -11.4%; with `O=C1COc2ccc(Cl)cc2CN1CC1CC1`, -9.2%.

With `CCN1CC2(CCCCN2C(=O)c2ccsc2)CC1=O` (stereo unspecified), the cytotoxicity at 10 µM came to 5.97%. For `CCNC(=O)c1cc(OC)c2cc(F)cc(C)c2n1`, the cytotoxicity at 10 µM was -3.42%. For the molecule `O=S(=O)(C1CC1)N1CCC2(COCc3cnc(N4CCOCC4)nc32)C1` (stereo unspecified), the cytotoxicity at 10 µM was -5.44%. In the case of `O=C(NCCN1CCOCC1)c1ccn(COc2ccc(F)cc2)n1` it was 6.17%; in that of `CCc1noc(C2CCCCN2C(=O)c2cccnc2)n1` (stereo unspecified), 8.52%; in that of `CCS(=O)(=O)N1CCCC(n2nnn(-c3ccccc3)c2=O)C1` (stereo unspecified), 2.65%. With `CS(=O)(=O)c1cncnc1C1CCCN(C(=O)Nc2ccccc2F)C1` (stereo unspecified) the figure was -0.675%; with `Cc1nonc1CN(C)Cc1cnn(-c2ccc(Cl)cc2)c1`, -16.3%; with `Cc1cccc(CC2CCCN(C(=O)Cc3csc(C)n3)C2)n1` (stereo unspecified), -26.5%. In the case of `Cc1cc(C)nc(C2CCN(C(=O)c3cnco3)C2)n1` (stereo unspecified) it was -4.22%; in that of `CCc1cc(C(F)(F)F)c2c(C3CCCN(C(=O)COC)C3)noc2n1` (stereo unspecified), -17.6%; in that of `COc1ccccc1-c1cc(C(=O)N(C)C)c2cnn(C)c2n1`, 10.6%. Regarding `Cc1cc(-n2c(C)cn(CN(C)CC3CC3)c2=O)no1`, the cytotoxicity at 10 µM was -2.95%. For `COCCC1(C(=O)NCCc2nncn2C2CC2)CCC1`, the cytotoxicity at 10 µM is -9.22%. With `Cc1noc(CCNC(=O)c2ccc(Br)c(S(=O)(=O)N(C)C)c2)n1` the figure was 6.45%. In the case of `COc1cccc(F)c1C(C)NC(=O)NCc1cnc(C)s1` (stereo unspecified) it was -4.94%. Consider `Cc1noc(C(C)C)c1C(=O)NCC1CCN(c2ccccc2)C1` (stereo unspecified), for which the cytotoxicity at 10 µM was -11.8%. With `c1cc(CNCc2cccc3c2OCCO3)cc(Cn2cncn2)c1` the figure was -1.54%; with `CC(C)(C)C(=O)NCCCc1nc2ccccc2[nH]1`, 5.68%. In the case of `COC(=O)CCNC(=O)c1ccc(OCc2ccccc2)nc1` it was 4.93%; in that of `CCc1nc(CCNc2ncccc2C#N)sc1C`, 15.4%. In the case of `CC(CNC(=O)c1cccc(C#N)c1)N1CCc2ccccc21` (stereo unspecified) it was -16.3%; in that of `Cc1cc(C)c(CNC(=O)N2CCC(N3CCNC3=O)CC2)c(C)c1`, -2.22%. On to `CC(C)NC(=O)c1cccc(NC(=O)CCCc2nc(C(C)C)no2)c1`, for which the cytotoxicity at 10 µM is 5.51%. As for `CC(C)n1c(C2CCCN(CC(N)=O)C2)nc2ccccc21` (stereo unspecified), the cytotoxicity at 10 µM was -7.68%. In the case of `CC1CCN(CCNC(=O)C2CCN(C(=O)C3CC3)CC2)CC1` it was 6.86%; in that of `CN(C)C(=O)Cn1cc(C(=O)NCCc2cccc(Cl)c2Cl)nn1`, -1.42%; in that of `CCc1nnc2n1CCN(C(=O)c1ccc3c(c1)nnn3C)C2`, -4.68%.

As to `CCOc1ccccc1NC(=O)N(CCO)Cc1ccsc1`, the cytotoxicity at 10 µM was 0.633%. With `Cc1noc(Cl)c1CC(=O)N1CCCC1Cn1cccn1` (stereo unspecified) the figure was -9.76%. In the case of `N#Cc1cccc(NC(=O)N2CCCC(N3CCCC3=O)C2)c1` (stereo unspecified) it was 7.92%; in that of `CC(C)NC(=O)NCCCOC1CCOCC1`, -17%. In the case of `O=C(Nc1ccccc1)NC1CCN(C2CCOC2)CC1` (stereo unspecified) it was 7.76%; in that of `Cc1[nH]ccc1C(=O)N(Cc1ccc(O)cc1)CC1CC1`, 6.99%. Regarding `CC(C)(NC(=O)c1cnc(-c2ccccc2F)s1)C(N)=O`, the cytotoxicity at 10 µM came to 6.96%. With `CN(CCS(=O)(=O)c1cc(Cl)ccc1Cl)CC(=O)Nc1ccc(F)cc1` the figure was 8.9%. Turning to `Cc1noc(CCCC(=O)Nc2ncccc2Br)n1`, the cytotoxicity at 10 µM is -15.7%. With `CC(=O)c1cccc(OCCCC(=O)N(C)CCc2ccncc2)c1` the figure was -11.7%. With `Cc1nc(C)n(CC2CCCCN2CCS(C)(=O)=O)n1` (stereo unspecified), the cytotoxicity at 10 µM was -10.9%. With `NS(=O)(=O)CCNC(=O)C1(c2ccc(Br)cc2)CC1` the figure was -4.69%; with `O=C(C1CCOC1)N1C[C@@H]2CCN(C(=O)c3cscn3)[C@@H]2C1` (stereo partly specified), -2.85%. In the case of `Cc1nc(CN2C[C@@H]3CN(C(=O)CC(F)(F)F)C[C@@H]3C2=O)cs1` it was -73.5%; in that of `CN(Cc1ccc(-n2ccnc2)cc1)Cc1ncc[nH]1`, 3.69%. Consider `CO[C@H]1COC[C@@H]1NC(=O)C1(Oc2ccc(Cl)cc2)CCNCC1`, for which the cytotoxicity at 10 µM was -1.91%. With `CC(C)Cc1noc(CN(C)c2cc(N(C)C)ncn2)n1` the figure was -0.75%.

In the case of `Cc1ccc(C(=O)N2CCC3(CCC(=O)N(CC(C)O)C3)CC2)c(O)c1` (stereo unspecified), the cytotoxicity at 10 µM came to 11%. In the case of `CCn1nc(C)c(CCNC(=O)C2CCCN(C(N)=O)C2)c1C` (stereo unspecified) it was -11.2%; in that of `CCC(CO)N(Cc1ccc(F)cc1)Cc1c(C)nn(C)c1Cl` (stereo unspecified), 8.64%; in that of `CC(NC1CCCC1)c1ccccc1-n1cccn1` (stereo unspecified), 7.5%. With `COc1cccc(N2CCN(C(=O)C(OC)c3ccccc3)CC2=O)c1` (stereo unspecified) the figure was -0.693%.

`CC(C)Cc1cc(C(=O)NCC(O)CN2CCCCCC2)on1` (stereo unspecified): the cytotoxicity at 10 µM is -1.53%. With `Cc1nc(C)c(C)c(NCCSCc2[nH]cnc2C)n1` the figure was 2.3%; with `CN1CCN(C[C@@H]2CN(C(=O)NCC3CCCCC3)C[C@@H]2CO)CC1`, -9.18%. In the case of `CCCSCC(=O)N1C[C@@H](NC(C)=O)[C@H](c2ccc(OC)cc2)C1` it was 7.41%; in that of `CC(C)N(Cc1nccn1C)C(=O)c1cnc(O)cn1`, -1.82%.

As for `Cc1ccc(OC2(C(=O)NC(C)Cc3ccsc3)CCNCC2)cc1` (stereo unspecified), the cytotoxicity at 10 µM was -15.4%. In the case of `Cc1cc(C)c2nc(CN3CCC(CN)C3)cc(O)c2c1` (stereo unspecified) it was -14.8%; in that of `Cc1ccc(C(=O)O)cc1-c1cccc(C(C)N(C)C)c1` (stereo unspecified), -3.17%. In the case of `CCC(=O)N1CCCC1c1nccnc1Nc1nc(C)cc(C)n1` (stereo unspecified) it was 3.99%; in that of `O=C(Cc1c(F)cccc1Cl)N1CCC(Nc2cccnn2)CC1`, -4.92%. In the case of `CN(C)c1cc(C(=O)N2CCCCC2CNS(C)(=O)=O)ccn1` (stereo unspecified) it was -16%. For the molecule `Cc1nc(C)n(CC2CCCN(CCC(=O)NC3CCCC3)C2)n1` (stereo unspecified), the cytotoxicity at 10 µM was -6.73%. On to `O=C(CN(Cc1ccco1)C1CC1)N1CCCCCC1`, for which the cytotoxicity at 10 µM is -3.26%.

For the molecule `COc1cc2ccccc2cc1C(=O)N1CCCC(c2nncn2C)C1` (stereo unspecified), the cytotoxicity at 10 µM was -6.9%. For the molecule `Cn1cnnc1C1CCCN(C(=O)c2cc3ccccc3[nH]2)C1` (stereo unspecified), the cytotoxicity at 10 µM was -7.88%.

In the case of `Cn1ccc(CN2CCCC2c2ccc3c(c2)OCCCO3)cc1=O` (stereo unspecified), the cytotoxicity at 10 µM is -4.2%. With `Cc1csc(N2CCCN(C(=O)C3(C#N)CCCCC3)CC2)n1` the figure was -2.45%; with `CCc1nc(C2CCCN2C(=O)c2ccc3c(c2)nc(C)n3C)no1` (stereo unspecified), 3.54%; with `COc1ccc(CN2CCCC2Cn2nc(C)nc2C)cc1F` (stereo unspecified), 2.89%.

Take `CC(CNCc1ccc2c(c1)n(C)c(=O)n2C)Oc1ccccn1` (stereo unspecified): the cytotoxicity at 10 µM came to 6.27%. With `COCCN1CCn2c(CN(C)C(C)C)cnc2C1` the figure was -2.92%; with `CCN1CCn2c(C)cnc2C12CCN(C(=O)c1cscn1)CC2`, 6.59%; with `COCCN1C[C@@H](C)[C@@]2(COCCN(C(=O)c3ccncc3)C2)C1`, 5.71%. With `CO[C@@H]1CC[C@H]2[C@H]1OCCN2Cc1ccc(F)c(F)c1` the figure was 4.33%; with `c1cncc(CO[C@H]2CC[C@H]3[C@@H]2OCCN3C2CCOCC2)c1`, -14.4%; with `O=C1CCCN1Cc1nnc2n1CCN(Cc1ccco1)CC2`, 3.39%. Turning to `O=C(NCc1ccccn1)[C@@H]1COC[C@H]2CN(c3ncccn3)C[C@H]21`, the cytotoxicity at 10 µM amounted to 7.31%. Consider `CN1CCN([C@@H]2CCN(C3CCOCC3)[C@H]2Cc2cnn(C)c2)CC1`, for which the cytotoxicity at 10 µM was 5.07%. In the case of `COc1ccc(CN2CCC3(CC2)CCN(CC(=O)N(C)C)C3=O)cc1` it was -0.449%; in that of `COc1cccc(-c2c[nH]c(C3CCCN3)n2)c1` (stereo unspecified), -4.91%; in that of `CN1CCN(Cc2cccnc2)C2(CCN(c3ncc(F)cn3)C2)C1=O` (stereo unspecified), -6.49%. With `COC[C@H]1CCC[C@]12CN(CCc1ccccc1)CCO2` the figure was 4.34%. With `CCOCC1CN(c2ccncn2)Cc2cnn(CC3CC3)c21` (stereo unspecified) the figure was 6.38%; with `CC(=O)N1C[C@@H]2CN(Cc3cccnc3)CCO[C@@H]2C1`, -0.271%; with `Cc1ccc(N2CCCC3(COCCN(c4nccs4)C3)C2)nn1` (stereo unspecified), -1.05%. With `O=C1NC2(CCN(C(=O)c3ccccc3)CC2)CC1c1cccnc1` (stereo unspecified), the cytotoxicity at 10 µM is -10.9%.

For `CC1CCC(n2cc3nc(N)[nH]cc-3c2=O)CC1` (stereo unspecified), the cytotoxicity at 10 µM is -0.0237%.

For the molecule `COCC(=O)NCC1CCC(c2nnc(-c3cccnc3)o2)CC1` (stereo unspecified), the cytotoxicity at 10 µM was -2.74%.
